≈ marks a conversion by molar mass, not a printed value.
Experiments:
WI-38 = assay: Growth inhibition of human WI38 cells; assay type: functional, cell-based
Procedure, shortened: (§1)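 Growth inhibition assays. WI-38 cells were kept in Eagle's MEM and VA-13 cells in RITC 80-7, both with 10% (v/v) FBS and 80 µg/mL kanamycin. HepG2 cells were kept in D-MEM with 10% (v/v) FBS and 80 µg/mL kanamycin. IC50 is the concentration giving 50% growth inhibition.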

HepG2 = assay: Growth inhibition of human HepG2 cells; assay type: functional, cell-based; procedure, shortened: as §1
WI-38 VA13 = assay: Growth inhibition of human VA13 cells; assay type: functional, cell-based; procedure, shortened: as §1
[1] = Effect on calcein accumulation in human multidrug-resistant 2780AD cells at 2.5 ug/mL relative to verapamil; assay type: functional, A2780 ADR
Procedure, shortened: (§2)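 Calcein accumulation assay. Multidrug-resistant human ovarian cancer 2780AD (AD10) cells were grown in RPMI-1640 with 10% (v/v) FBS and 80 µg/mL kanamycin. Calcein formed from calcein AM by endogenous esterase served as the efflux probe. Cells were tested at 0.25, 2.5 and 25 µg/mL. Read-out was fluorescence per well, as the mean of triplicates, expressed relative to the untreated control or to the verapamil positive control.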

[2] = Effect on calcein accumulation in human multidrug-resistant 2780AD cells at 25 ug/mL relative to verapamil; assay type: functional, A2780 ADR; procedure, shortened: as §2
[3] = Effect on calcein accumulation in human multidrug-resistant 2780AD cells at 25 ug/mL relative to control; assay type: functional, A2780 ADR; procedure, shortened: as §2
[4] = Effect on calcein accumulation in human multidrug-resistant 2780AD cells at 0.25 ug/mL relative to verapamil; assay type: functional, A2780 ADR; procedure, shortened: as §2
[5] = Effect on calcein accumulation in human multidrug-resistant 2780AD cells at 2.5 ug/mL relative to control; assay type: functional, A2780 ADR; procedure, shortened: as §2
[6] = Effect on calcein accumulation in human multidrug-resistant 2780AD cells at 0.25 ug/mL relative to control; assay type: functional, A2780 ADR; procedure, shortened: as §2
A549 [7] = assay: Cytotoxicity against human A549 cells by MTT assay; assay type: cell-based
Procedure, shortened: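 Cell viability was measured by MTT assay in human A549 cells grown in RPMI 1640 with heat-inactivated 10% FBS, penicillin G and streptomycin. This was done alongside the IL-1α/TNF-α-stimulated ICAM-1 induction assay, and an IC50 was derived.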

A549 [8] = assay: Inhibition of TNF-alpha-induced ICAM1 in human A549 cells; assay type: functional, cell-based
Procedure, shortened: (§3)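 ICAM-1 induction assay. Human A549 cells were grown in RPMI 1640 with heat-inactivated 10% FBS, penicillin G and streptomycin. Cells were stimulated with recombinant IL-1α or TNF-α. Cell-surface ICAM-1 was detected with mouse anti-human ICAM-1 antibody C167 plus a peroxidase-conjugated goat anti-mouse IgG, and an IC50 was derived.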

A549 [9] = assay: Inhibition of IL-1-alpha-induced ICAM1 in human A549 cells; assay type: functional, cell-based; procedure, shortened: as §3

Structure (SMILES)	IC50 (WI-38) [µg/mL]	IC50 (HepG2) [µg/mL]	IC50 (WI-38 VA13) [µg/mL]	Activity [1] [%]	Activity [2] [%]	Activity [3] [%]	Activity [4] [%]	Activity [5] [%]	Activity [6] [%]	IC50 (A549 [7]) [µM]	IC50 (A549 [8]) [µM]	IC50 (A549 [9]) [µM]
COc1cccc2c1C(=O)c1c(O)c3c(c(O)c1C2=O)C[C@@](O)(C(=O)CO)C[C@@H]3O[C@H]1C[C@H](N)[C@H](O)[C@H](C)O1 [DOXORUBICIN]	0.76 (≈ 1.4 µM)	0.48 (≈ 0.883 µM)	0.08 (≈ 0.147 µM)	–	–	–	–	–	–	–	–	–
COc1ccc(CCN(C)CCCC(C#N)(c2ccc(OC)c(OC)c2)C(C)C)cc1OC (configuration not stated) [VERAPAMIL]	–	–	–	100	100	145	100	114	99	–	–	–
COc1cc([C@H]2OC[C@@H]3C(c4cc(OC)c(O)c(OC)c4)OC[C@H]23)ccc1O (some centres not stated) [MEDIORESINOL]	76.9 (≈ 198 µM)	84.7 (≈ 218 µM)	> 100	–	–	–	–	–	–	–	–	–
COc1cc(C[C@H]2CO[C@H](c3cc(OC)c4c(c3)OCO4)[C@H]2CO)cc2c1OCO2	74.3 (≈ 178 µM)	72 (≈ 173 µM)	99.1 (≈ 238 µM)	–	–	–	–	–	–	–	–	–
COc1cc([C@@H]2OC[C@@H]3[C@H]2CO[C@H]3c2cc(OC)c3c(c2)OCO3)cc(OC)c1O	96.6 (≈ 232 µM)	> 100	> 100	–	–	–	–	–	–	–	–	–
COc1cc([C@@H]2c3c(cc4c(c3OC)OCO4)C[C@H](COC(C)=O)[C@@H]2COC(C)=O)cc(OC)c1O	41.3 (≈ 82.2 µM)	74.4 (≈ 148 µM)	62.4 (≈ 124 µM)	–	–	–	–	–	–	> 316	13.4	107
COc1cc([C@H]2OC[C@H]3[C@@H]2CO[C@@H]3c2ccc3c(c2)OCO3)cc(OC)c1O	> 100	> 100	> 100	–	–	–	–	–	–	–	–	–
COc1cc([C@@H]2OC[C@@H]3[C@H]2CO[C@H]3c2cc(OC)c3c(c2)OCO3)cc(O)c1O	49.8 (≈ 124 µM)	13.2 (≈ 32.8 µM)	5.3 (≈ 13.2 µM)	92	117	169	103	105	101	–	–	–
CC(=O)O[C@H]1C(=O)[C@@]2(C)[C@H]([C@H](OC(=O)c3ccccc3)[C@]3(O)C[C@H](OC(=O)[C@H](O)[C@@H](NC(=O)c4ccccc4)c4ccccc4)C(C)=C1C3(C)C)[C@]1(OC(C)=O)CO[C@@H]1C[C@@H]2O [PACLITAXEL]	0.02 (≈ 0.0234 µM)	0.05 (≈ 0.0586 µM)	0.01 (≈ 0.0117 µM)	–	–	–	–	–	–	–	–	–
COc1cc([C@H]2OC[C@@H]3C(=O)OC[C@@H]32)cc(OC)c1OC [ZHEPIRESINOL]	57.7 (≈ 196 µM)	60.2 (≈ 205 µM)	50.7 (≈ 172 µM)	–	–	–	–	–	–	–	–	–
